Measurements taken from ChEMBL document CHEMBL1129428 (J Med Chem, 1996).
Where “and” joins values, the source holds several entries; their conditions need not be identical. Equal values may be shown once.

Experiments:
[1] = Compound was tested for toxicity after intraperitoneal injection into mice by using neurotoxicity screen test after 0.5 hr; settings: mouse, in vivo, ip
Mus musculus [2] = test: Compound was tested for anticonvulsant activity after intraperitoneal injection into mice by using scPTZ screen test after 1 hr; format: functional; settings: ip
How it was run: (§1)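 Quantitative intraperitoneal mouse testing in the MES, scPTZ or rotorod neurotoxicity screens at the peak time given for each compound (0.25–2 h). ED50 or TD50 reported in mg/kg with 95% CI and slope (SE).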

Mus musculus [3] = test: Toxicity after intraperitoneal injection into mice by using toxicity screen test after 0.5 hr; format: organism-based; settings: in vivo, ip
How it was run: (§2)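 Mice injected intraperitoneally at 30, 100 and 300 mg/kg and examined 0.5 and 4 h afterwards. Each entry is the minimum dose giving activity (MES protection, scPTZ protection, or rotorod failure for neurotoxicity) in half or more of the mice. Activity is called absent if nothing occurs at 300 mg/kg.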

Mus musculus [4] = test: Anticonvulsant activity after intraperitoneal injection into mice measured in a maximal electroshock scree (MES) screen; format: functional
Mus musculus [5] = test: Anticonvulsant activity after intraperitoneal injection into mice by using MES screen test after 0.5 hr; format: functional
Mus musculus [6] = test: Compound was tested for toxicity after intraperitoneal injection into mice by using toxicity screen test after 4 hr; format: organism-based; settings: in vivo, ip; how it was run: as §2
[7] = Compound was tested for toxicity after oral administration in rat by using neurotoxicity screen test after 0.25-24 hr; format: organism-based; settings: in vivo
How it was run: (§3)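 Rat neurotoxicity after oral dosing, observed at 0.25, 0.5, 1, 2, 4, 6, 8 and 24 h (8 h omitted for one compound).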

Mus musculus [8] = test: Anticonvulsant activity after intraperitoneal injection into mice by using MES screen test after 0.25 hr; format: functional
Mus musculus [9] = test: Anticonvulsant activity after intraperitoneal injection into mice by using scPTZ screen after 0.5 hr; format: functional
[10] = Compound was tested for toxicity after intraperitoneal injection into mice by using neurotoxicity screen test after 0.25 hr; settings: mouse, in vivo, ip
Mus musculus [11] = test: Compound was tested for anticonvulsant activity after intraperitoneal injection into mice by using scPTZ screen test after 0.25 hr; format: functional; settings: ip; how it was run: as §1
[12] = Compound was tested for toxicity after oral administration in rat by using neurotoxicity screen test after 0.5 hr; settings: in vivo
Rattus norvegicus [13] = test: Anticonvulsant activity after oral administration into rats; format: functional; set-up: concentration or dose not given beside the values
Rattus norvegicus [14] = test: Compound was tested for anticonvulsant activity after Oral Administration into rat by using MES screen test after 2 hr dose 12.5 mg/kg; format: functional
Rattus norvegicus [15] = test: Compound was tested for anticonvulsant activity after Oral Administration into Rats by using MES screen test after 4h,dose 12.5 mg/kg; number of rats out of four which were protected; format: functional
How it was run: (§4)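 Rats received the compound orally. […] Rats were tested in the MES screen at 0.25, 0.5, 1, 2 and 4 h. Each value is the number of rats protected out of 4. The test followed NINDS procedures.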

Rattus norvegicus [16] = test: Compound was tested for anticonvulsant activity after Oral Administration into Rats by using MES screen test after 0.25h,dose 12.5 mg/kg; No activity was demonstarted; format: functional, organism-based; set-up: dose 12.5 mg/kg; how it was run: as §4
Rattus norvegicus [17] = test: Compound was tested for anticonvulsant activity after Oral Administration into Rats by using MES screen test after 1h,dose 12.5 mg/kg; number of rats out of four which were protected; format: functional; how it was run: as §4
[18] = Compound was tested for toxicity after intraperitoneal injection into mice by using neurotoxicity screen test after 2 hr; format: organism-based; settings: mouse, in vivo, ip; how it was run: as §1
Rattus norvegicus [19] = test: Compound was tested for anticonvulsant activity after Oral Administration into rat by using MES screen test after 6 hr; format: functional
How it was run: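 Oral dosing in rats, maximal electroshock challenge, with ED50, 95% CI, slope and SE determined at the time listed for each compound (0.25 to 6 h range).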

[20] = Protection index = TD50/ED50 (MES); settings: mouse, in vivo; read-out: PI
Rattus norvegicus [21] = test: Compound was tested for anticonvulsant activity after Oral Administration into Rats by using MES screen test after 2h,dose 12.5 mg/kg; number of rats out of four which were protected; format: functional; how it was run: as §4
Mus musculus [22] = test: Compound was tested for anticonvulsant activity after intraperitoneal injection into mice by using scPTZ screen test after 2 hr; format: functional; settings: ip; how it was run: as §1
Mus musculus [23] = test: Compound was tested for anticonvulsant activity after intraperitoneal injection into mice by using MES screen test after 2 hr; format: functional; settings: ip; how it was run: as §1
Rattus norvegicus [24] = species: Rattus norvegicus; test: Protection index = TD50/ED50 (MES); format: ADME, organism-based; settings: in vivo
[25] = Protection index = TD50/ED50; format: ADME; settings: read-out: PI
Rattus norvegicus [26] = test: Compound was tested for anticonvulsant activity after Oral Administration into rat by using MES screen test after 2 hr; format: functional
How it was run: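 Rats dosed orally, typically at 50 mg/kg first, then mostly 12.5 mg/kg (some compounds at 30 mg/kg), and tested by maximal electroshock. Four rats per compound, scored at 0.25, 0.5, 1, 2 and 4 h as the number of rats protected out of 4.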

Mus musculus [27] = test: Compound was tested for anticonvulsant activity after intraperitoneal injection into mice by using MES screen test after 1 hr; format: functional; settings: ip; how it was run: as §1
[28] = Compound was tested for toxicity after oral administration in rat by using neurotoxicity screen test after 4 hr; format: organism-based; settings: in vivo; how it was run: as §3
Mus musculus [29] = test: Compound was tested for anticonvulsant activity after intraperitoneal injection into mice by using MES screen test after 1h,dose 12.50 mg/kg; format: functional; settings: ip
Rattus norvegicus [30] = test: Compound was tested for anticonvulsant activity after Oral Administration into Rats by using MES screen test after 0.25h,dose 12.5 mg/kg; number of rats out of four which were protected; format: functional; how it was run: as §4
Rattus norvegicus [31] = test: Compound was tested for anticonvulsant activity after Oral Administration into Rats by using MES screen test after 2h,dose 12.5 mg/kg; No activity was demonstarted; format: functional, organism-based; set-up: dose 12.5 mg/kg; how it was run: as §4
Rattus norvegicus [32] = test: Compound was tested for anticonvulsant activity after Oral Administration into Rats by using MES screen test after 0.5h,dose 12.5 mg/kg; No activity was demonstarted; format: functional, organism-based; set-up: dose 12.5 mg/kg; how it was run: as §4
Rattus norvegicus [33] = test: Compound was tested for anticonvulsant activity after Oral Administration into Rats by using MES screen test after 4h,dose 12.5 mg/kg; No activity was demonstarted; format: functional, organism-based; set-up: dose 12.5 mg/kg; how it was run: as §4
Mus musculus [34] = test: Anticonvulsant activity after intraperitoneal injection into mice by using scPTZ screen test after 4 hr; format: functional

Row | SMILES | Dose (Mus musculus [3]) | Dose (Mus musculus [4]) | Dose (Mus musculus [5]) | Dose (Mus musculus [6]) | Dose (Mus musculus [9]) | Activity (Rattus norvegicus [13]) | Activity (Rattus norvegicus [15]) | Activity (Rattus norvegicus [16]) | Activity (Rattus norvegicus [17]) | TD50 at 2 h [18] | selectivity ratio [20] | Activity (Rattus norvegicus [21]) | ED50 (Mus musculus [22]) | further results
1 | O=C1NC(=O)C(c2ccccc2)(c2ccccc2)N1 [PHENYTOIN] | 100 mg/kg | 30 mg/kg | 30 mg/kg | 100 mg/kg |  |  |  |  |  |  |  |  |  | TD50 at 0.5 h [1]: 41.2 mg/kg; ED50 (Mus musculus [2]): > 50 mg/kg; TD50 [7]: > 500 mg/kg
2 | CCCC(CCC)C(=O)O [VALPROIC ACID] |  |  |  |  | 300 mg/kg |  |  |  |  |  |  |  |  | ED50 (Mus musculus [8]): 287 mg/kg; TD50 at 0.25 h [10]: 483 mg/kg; ED50 (Mus musculus [11]): 209 mg/kg; TD50 at 0.5 h [12]: 859 mg/kg
3 | NC(=O)N/N=C/c1ccc(Oc2cc(F)ccc2F)cc1 | 300 mg/kg | 300 mg/kg | 100 mg/kg | 300 mg/kg | 100 mg/kg | 1 | 1 | No activity | 1 |  |  |  |  | ED50 (Rattus norvegicus [14]): 11.4 mg/kg
4 | CCc1ccc(Oc2ccc(/C=N/NC(N)=O)cc2)cc1 | 300 mg/kg | 30 mg/kg | 30 mg/kg | 100 mg/kg | 300 mg/kg | 2 | 4 | No activity | 4 | 34 mg/kg | 3.32 | 4 | > 100 mg/kg | ED50 (Rattus norvegicus [19]): 6.48 mg/kg; ED50 (Mus musculus [23]): 10.3 mg/kg
5 | CC/C(=N/NC(N)=O)c1ccc(Oc2ccc(F)cc2)cc1 | 300 mg/kg | 30 mg/kg | 30 mg/kg | 100 mg/kg | 100 mg/kg | 2 | 4 | No activity | 4 | 35.3 mg/kg |  | 4 | 12.8 mg/kg | PI (Rattus norvegicus [24]): 6.45 and 16.9; selectivity ratio [25]: 2.75; ED50 (Rattus norvegicus [26]): 4.25 mg/kg; ED50 (Mus musculus [27]): 5.46 mg/kg; TD50 at 4 h [28]: > 72 mg/kg
6 | Cc1ccc(C)c(Oc2ccc(/C=N/NC(N)=O)cc2)c1 |  | 100 mg/kg | 100 mg/kg | 300 mg/kg | 30 mg/kg |  |  |  | 1 | 356 mg/kg | 10.3 |  |  | ED50 (Mus musculus [29]): 34.7 mg/kg; Activity (Rattus norvegicus [30]): 1; Activity (Rattus norvegicus [31]): No activity; Activity (Rattus norvegicus [32]): No activity; Activity (Rattus norvegicus [33]): No activity; Dose (Mus musculus [34]): 300 mg/kg
